These results are taken from ChEMBL document CHEMBL1157197, “Design, synthesis and trypanocidal activity of lead compounds based on inhibitors of parasite glycolysis” (Bioorg Med Chem, 2008).

Broadly, the IC50 is the concentration that gives 50% inhibition. Lower therefore signals greater potency in that assay.

Test [1] addresses T1, ATP-dependent 6-phosphofructokinase (Trypanosoma brucei) (UniProt O15648).
T1 sequence (whole entry): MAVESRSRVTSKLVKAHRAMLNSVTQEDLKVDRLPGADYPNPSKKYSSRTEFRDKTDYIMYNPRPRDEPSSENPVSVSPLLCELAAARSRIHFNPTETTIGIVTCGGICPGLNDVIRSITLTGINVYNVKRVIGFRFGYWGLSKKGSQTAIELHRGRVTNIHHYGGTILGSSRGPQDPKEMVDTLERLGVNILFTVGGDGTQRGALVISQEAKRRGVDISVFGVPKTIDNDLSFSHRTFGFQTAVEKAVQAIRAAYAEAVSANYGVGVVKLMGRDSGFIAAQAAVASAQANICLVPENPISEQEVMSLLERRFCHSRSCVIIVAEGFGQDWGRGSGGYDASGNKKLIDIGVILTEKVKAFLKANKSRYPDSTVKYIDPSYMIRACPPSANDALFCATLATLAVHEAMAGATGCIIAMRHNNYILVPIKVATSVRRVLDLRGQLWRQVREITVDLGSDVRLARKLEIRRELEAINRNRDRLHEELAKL
Briefly: Inhibition of Trypanosoma brucei phosphofructokinase assessed as enzyme residual activity at 5 mM.

The target in test [2] is T2, Pyruvate kinase (Leishmania mexicana) (UniProt Q27686).
T2 sequence (whole entry): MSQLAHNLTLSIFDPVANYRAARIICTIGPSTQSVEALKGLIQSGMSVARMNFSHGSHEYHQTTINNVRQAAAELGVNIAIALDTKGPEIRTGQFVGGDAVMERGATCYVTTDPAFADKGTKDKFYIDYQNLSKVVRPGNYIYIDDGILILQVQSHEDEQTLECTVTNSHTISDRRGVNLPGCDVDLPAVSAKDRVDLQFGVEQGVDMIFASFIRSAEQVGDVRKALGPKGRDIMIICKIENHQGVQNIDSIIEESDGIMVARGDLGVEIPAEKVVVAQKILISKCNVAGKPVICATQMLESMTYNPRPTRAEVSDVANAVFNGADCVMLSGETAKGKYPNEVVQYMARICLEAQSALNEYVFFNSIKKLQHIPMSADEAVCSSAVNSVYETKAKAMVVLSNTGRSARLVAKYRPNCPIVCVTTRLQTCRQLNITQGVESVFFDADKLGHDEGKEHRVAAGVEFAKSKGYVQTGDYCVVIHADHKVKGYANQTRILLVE
The experiment in a line: Inhibition of Leishmania mexicana pyruvate kinase assessed as enzyme residual activity at 5 mM.

The next test addresses T3, Pyruvate kinase (Leishmania mexicana, UniProt Q27686).
T3 sequence (Q27686 whole entry): T2 sequence (whole entry)
Briefly: Inhibition of Leishmania mexicana pyruvate kinase.

Another test relates to Trypanosoma brucei. The experiment in a line: Antiparasitic activity against Trypanosoma brucei strain 427. The format is functional. The conditions noted are these: read-out: ED50 (the source's name). Summed up:
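Cultured bloodstream-form Trypanosoma brucei brucei strain 427 exposed to compounds in vitro; ED50 reported.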

The target of test [3] is T1, ATP-dependent 6-phosphofructokinase (Trypanosoma brucei). Briefly: Inhibition of Trypanosoma brucei phosphofructokinase assessed as enzyme residual activity at 1 mM.
Test [4] concerns the target T4, ATP-dependent 6-phosphofructokinase (Trypanosoma brucei, UniProt O15648).
T4 sequence (O15648 whole entry): T1 sequence (whole entry)
The experiment in a line: Inhibition of Trypanosoma brucei phosphofructokinase.

With `CC(C)[C@H](C)NC[C@H]1O[C@H](CO)[C@@H](O)[C@@H]1O`, the results for the Activity in test [1] and in test [2] were 49% and 26%, respectively. The compound further yielded an IC50 on Pyruvate kinase of 2300 µM.

In the case of `COc1ccc([C@@H](C)NC[C@H]2O[C@H](CO)[C@@H](O)[C@@H]2O)cc1`, in test [2], the Activity worked out at 25%. At Pyruvate kinase, this compound had an IC50 of 900 µM.

For `OC[C@H]1O[C@H](CNC2CCCc3ccccc32)[C@@H](O)[C@@H]1O` (some centres not stated), the Activity came to 62% in test [1] and 36% in test [2]. In the test on Trypanosoma brucei, the EC50 was 830 µM. Also, the IC50 at Pyruvate kinase amounted to 1200 µM.

For `O=C(NCc1ccc(Cl)c(Cl)c1)[C@H]1O[C@H](CNCc2ccc(Cl)c(Cl)c2)[C@@H](O)[C@@H]1O`, the Activity in test [3] worked out at 0.9%. Moreover, the EC50 with Trypanosoma brucei was found to be 30 µM. It took 23 µM to reach half-maximal inhibition in test [4] (IC50).

For the compound `OC[C@H]1O[C@H](CNCc2ccc(Cl)c(Cl)c2)[C@@H](O)[C@@H]1O`, the Activity worked out at 5% in test [1] and 43% in test [2]. Further, the EC50 in the test on Trypanosoma brucei worked out at 130 µM. The same compound had an IC50 in test [4] of 410 µM.

With `O=C(Nc1ccccc1)[C@H]1O[C@H](CNCc2ccc(Cl)c(Cl)c2)[C@@H](O)[C@@H]1O`, the Activity in test [3] stood at 5.5%.

Consider `O=C(NC1CCCCCC1)[C@H]1O[C@H](CNC2CCCCCC2)[C@@H](O)[C@@H]1O`, for which, in test [2], the Activity turned out to be 1.9%. Besides, the IC50 at Pyruvate kinase was determined as 26 µM.

Consider `OC[C@H]1O[C@H](CNC2CCCC2)[C@@H](O)[C@@H]1O`, for which the Activity in test [1] was 87%; in test [2], 52%. The compound also yielded an IC50 at Pyruvate kinase of 4100 µM.

In the case of `CCCCCCNC[C@H]1O[C@H](CO)[C@@H](O)[C@@H]1O`, the Activity in test [2] was 40%. Besides, the EC50 in the test with Trypanosoma brucei came out at 400 µM.

Consider `O=C(Nc1cccc([N+](=O)[O-])c1)[C@H]1O[C@H](CNC2CCCCCC2)[C@@H](O)[C@@H]1O`, for which the Activity in test [2] was 7.6%. Besides, 53 µM corresponded to half-maximal inhibition at Pyruvate kinase (IC50).

Regarding `O=C(NCc1ccccc1)[C@H]1O[C@H](CNCc2ccc(Cl)c(Cl)c2)[C@@H](O)[C@@H]1O`, in test [3], the Activity was 4%.

As to `O=C(Nc1ccc([N+](=O)[O-])cc1)[C@H]1O[C@H](CNCc2ccc(Cl)c(Cl)c2)[C@@H](O)[C@@H]1O`, in test [3], the Activity amounted to 0.8%.

Take `CCCC(C)NC[C@H]1O[C@H](CO)[C@@H](O)[C@@H]1O` (some centres not stated): the values for the Activity in test [1] and in test [2] were 70% and 26%, respectively. At Pyruvate kinase, the IC50 was found to be 2500 µM.

For `COc1ccc([C@H](C)NC[C@H]2O[C@H](CO)[C@@H](O)[C@@H]2O)cc1`, the Activity in test [2] is 22%. Further, inhibition on Pyruvate kinase was half-maximal at 3500 µM (IC50).

Consider `O=C(NCc1ccc(Cl)c(Cl)c1)[C@H]1O[C@H](CNC2CCCCCC2)[C@@H](O)[C@@H]1O`, for which the Activity in test [3] was 0.4%. In test [4], the half-maximal inhibitory concentration (IC50) turned out to be 49 µM.

Take `O=C(NC1CCCCCC1)[C@H]1O[C@H](CNCc2ccc(Cl)c(Cl)c2)[C@@H](O)[C@@H]1O`: the values for the Activity in test [2] and in test [3] were 88.2% and 4.7%, respectively. In addition, the EC50 with Trypanosoma brucei is 35 µM. In test [4], this compound returned an IC50 of 80 µM.

Consider `OC[C@H]1O[C@H](CNC2CCCCCC2)[C@@H](O)[C@@H]1O`, for which the Activity in test [1] was determined as 63%; in test [2] it was 19%. In addition, the EC50 in the test on Trypanosoma brucei came to 1880 µM. At Pyruvate kinase, this compound showed an IC50 of 71 µM.

`C[C@@H](NC[C@H]1O[C@H](CO)[C@@H](O)[C@@H]1O)c1ccc2ccccc2c1`: the results for the Activity in test [1] and in test [2] were 33% and 34%, respectively. Also, it took 1500 µM to reach half-maximal inhibition against Pyruvate kinase (IC50).

As to `OC[C@H]1O[C@H](CN[C@H]2C[C@@H]3CC[C@@H]2C3)[C@@H](O)[C@@H]1O`, the Activity stood at 40% in test [1] and 19% in test [2]. Moreover, on Pyruvate kinase, the IC50 was determined as 1500 µM.

Regarding `CCC(CO)NC[C@H]1O[C@H](CO)[C@@H](O)[C@@H]1O` (some centres not stated), the Activity in test [1] came to 36%; in test [2], 90%.

For the compound `C[C@H](NC[C@H]1O[C@H](CO)[C@@H](O)[C@@H]1O)c1ccc2ccccc2c1`, the Activity in test [2] was found to be 30%. At Pyruvate kinase, this compound showed an IC50 of 1500 µM.

Regarding `OC[C@H]1O[C@H](CNC2CCCCCCC2)[C@@H](O)[C@@H]1O`, the values for the Activity in test [1] and in test [2] were 64% and 57%, respectively.

For the compound `CC(CCCC(C)(C)O)NC[C@H]1O[C@H](CO)[C@@H](O)[C@@H]1O` (some centres not stated), the Activity in test [1] is 58%; in test [2], 125%.

Turning to `OC[C@H]1O[C@H](CNC2CCCCC2)[C@@H](O)[C@@H]1O`, the Activity in test [1] is 69%; in test [2], 83%.

Consider `Cc1ccc(CNC[C@H]2O[C@H](CO)[C@@H](O)[C@@H]2O)cc1C`, for which the Activity in test [1] is 59%; in test [2], 85%.

Turning to `Cc1ccc(CNC[C@H]2O[C@H](CO)[C@@H](O)[C@@H]2O)cc1`, the Activity was 73% in test [1] and 90% in test [2].

With `OC[C@H]1O[C@H](CNC2CCC2)[C@@H](O)[C@@H]1O`, the Activity in test [1] came to 54%; in test [2], 43%. Moreover, the IC50 at Pyruvate kinase came out at 4300 µM.

For `CC(NC[C@H]1O[C@H](CO)[C@@H](O)[C@@H]1O)C(O)c1ccccc1` (some centres not stated), the Activity amounted to 64% in test [1] and 80% in test [2].

In the case of `CC(CCc1ccccc1)NC[C@H]1O[C@H](CO)[C@@H](O)[C@@H]1O` (some centres not stated), the figures for the Activity in test [1] and in test [2] were 73% and 95%, respectively.

For the compound `OC[C@H]1O[C@H](CNCc2cccc(Cl)c2)[C@@H](O)[C@@H]1O`, the Activity in test [1] came to 85%; in test [2] it was 88%.

For the compound `COC[C@H](C)NC[C@H]1O[C@H](CO)[C@@H](O)[C@@H]1O`, the Activity stood at 35% in test [1] and 82% in test [2].

With `C=CCNC(=O)[C@H]1O[C@H](CNCc2ccc(Cl)c(Cl)c2)[C@@H](O)[C@@H]1O`, the Activity in test [3] came to 2%. Further, in the test on Trypanosoma brucei, the EC50 stood at 110 µM. In test [4], this compound showed an IC50 of 50 µM.

On to `OC[C@H]1O[C@H](CNC2Cc3ccccc3C2)[C@@H](O)[C@@H]1O`, for which the Activity amounted to 33% in test [1] and 49% in test [2].

In the case of `CC(C)CCC(C)NC[C@H]1O[C@H](CO)[C@@H](O)[C@@H]1O` (some centres not stated), the results for the Activity in test [1] and in test [2] were 44% and 115%, respectively.

`Cc1ccccc1CNC[C@H]1O[C@H](CO)[C@@H](O)[C@@H]1O`: the Activity in test [1] is 68%; in test [2] it was 100%.

With `O=C(Nc1cccc([N+](=O)[O-])c1)[C@H]1O[C@H](CNCc2ccc(Cl)c(Cl)c2)[C@@H](O)[C@@H]1O`, the Activity in test [3] was 1.7%.

In the case of `CC(C)[C@@H](C)NC[C@H]1O[C@H](CO)[C@@H](O)[C@@H]1O`, the Activity in test [1] came out at 51%; in test [2] it was 86%.

`CC(C)CCCC(C)NC[C@H]1O[C@H](CO)[C@@H](O)[C@@H]1O` (some centres not stated): the Activity in test [1] was 87%; in test [2], 80%.

Take `OC[C@H]1O[C@H](CN[C@H]2c3ccccc3C[C@H]2O)[C@@H](O)[C@@H]1O`: the Activity was 52% in test [1] and 103% in test [2].

As to `Cc1cccc(CNC[C@H]2O[C@H](CO)[C@@H](O)[C@@H]2O)c1`, the Activity in test [1] worked out at 61%; in test [2] it was 89%.
